# ROMK primary = human ROMK K+ channel modulation, primary screen; 130,000 compounds, 2% hits; B-score at 10 µM; P48048; Tet-inducible ROMK, thallium flux fluorescence; actives lie on both sides; AID 1918;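 active means signal ratio slope over the read window, or its plate-corrected B-score, at least 3 SD from the plate mean, either direction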;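 further: B-score of the F/F0 ratio slope over 7 to 12 s after thallium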
# MDM2 E3 inh = inhibitors of human Mdm2 E3 ubiquitin ligase. Q00987. cell-based MDM2 ubiquitination luciferase reporter, 2 h; 0 = plate control, 100 = twice control, blank-subtracted. signal enhancement, % at 5 µM. 210,000 compounds, 0.11% hits;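 active means signal enhancement of 30% or more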;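 further: luminescence tracks abundance of the self-degrading MDM2-luciferase fusion protein; higher signal means inhibition of MDM2 E3 ligase activity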
#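 Test system: mammalian cells stably expressing self-ubiquitinating, self-degrading MDM2 E3–luciferase fusion; Amount: 2000 cells in each well; Medium: DMEM; Schedule: 4 h settle plus 2 h compound, 37 °C; Technique: SteadyLite luciferase luminescence after 15 min room-temperature reagent incubation; Benchmarks: plate control and blank wells.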
# DTT redox prof = compounds producing H2O2 with reducing agent – biochemical, NIH compound library profiling, artefact control for MLSCN library redox annotation, primary screen; DTT-dependent redox cycling H2O2, phenol red/HRP absorbance; 100% = 100 µM peroxide control, 0% = buffer; activation, % at 10 µM; 200,000 compounds, 0.03% hits; AID 878;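 active means activation of at least 50% relative to the plate's high and low controls in the primary single-dose screen; inactive means activation below 50%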;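 further: compound incubated with DTT at 0.8 mM final as the reducing agent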
# KCC2 mod = modulates chloride dependent transport by human KCC2; Q9H2X9; KCC2 cells, thallium flux FluoZin-2 fluorescence; B-score of Tl+ flux slope (higher = more flux/activation; lower = inhibition) at 10 µM; 190,000 compounds, 2.2% hits;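 active means thallium flux slope and its plate-corrected score both differing from the plate sample mean at a set confidence after two filtering rounds, in either direction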;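 further: slope of fluorescence scaled to starting intensity during 10 to 20 s after thallium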
# PKD1 kinase inh = blocks activity of human protein kinase D1 | inhibition, % (concentration not given with the values) | 200,000 compounds, 0.056% hits | PKD1 kinase fluorescence polarization assay | Q15139; in the data active means inhibition above about 50%
# p97 ATPase inh = blocks human p97 ATPase activity. recombinant p97 ATPase, Kinase-Glo ATP luminescence, 3 h. inhibition, % at 8 µM. 220,000 compounds, 0.42% hits. AID 1481; in the data active means inhibition above about 15%
# ROMK hit retest = human ROMK channel modulation, retest confirmation; shares compounds with ROMK primary; ROMK thallium flux, fluorescence ratio; active compounds read low; AID 1917; normalized thallium flux (F/F0 slope) at 10 µM; 3,000 compounds, 54% hits;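 active means Flux at 10 µM at least 3 SD below or above vehicle control mean in one or both replicates; inconclusive means no clear call, values can overlap the other calls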
# Numbers stand for hits; 0 = inactive; ? = inconclusive; - = no result given. Sampled rows, rich in hits. Any-hit rate of the full collection: about 3.4%.
SMILES,ROMK primary,MDM2 E3 inh,DTT redox prof,KCC2 mod,PKD1 kinase inh,p97 ATPase inh,ROMK hit retest
CN(C)c1cc(-c2cccc([N+](=O)[O-])c2)oc(=O)c1Cl,0,0,-,0,-,0,-
CCOC(=O)c1nn(-c2ccc(F)cc2)c(=O)c2c(N)scc12,0,0,0,0,0,0,-
Cc1cc(C(C)(C)C)cc(S(=O)(=O)Nc2cccc(C(=O)O)c2)c1C,4.74,0,0,-,0,0,0
CCOC(=O)N1CCN(C(=O)c2noc(C(C)C)c2[N+](=O)[O-])CC1,0,-,0,0,0,0,0
Fc1ccc(NCc2nnc(SCc3nnc(-c4ccccc4)o3)n2Cc2ccccc2)cc1,-4.8,0,0,0,0,0,0.05
Cc1ccc(SC2CC(=O)N(c3ccc4c(c3)OCCO4)C2=O)cc1 (stereo not given),0,0,0,0,0,0,-
O=C(CN1C(=O)NC2(CCCC2)C1=O)Nc1cccc(-c2nnc3n2CCCCC3)c1,0,0,0,-,0,0,-
CCOC(=O)c1cc2c(nc1N)CCCC2,0,0,-,0,-,0,-
Oc1c(Br)cc(Br)cc1C=Nc1ccc2c(c1)OCCO2,0,-,0,0,0,0,-
Cc1ccc(C)c2[nH]c(=O)c(CN(CC3CCCO3)C(=S)NCc3ccco3)cc12 (stereo not given),-3.52,0,-,0,-,0,?
CCOc1cc(N2CCOCC2)c(OCC)cc1NC(=O)c1ccco1,0,0,0,0,0,0,-
O=C(CSCc1ccccc1Cl)NN1C(=O)c2ccccc2C1=O,-,0,0,-,0,0,-
C/C(=N\NC(=S)Nc1c(C)cccc1C)c1ccc(O)cc1,-,0,-,0,-,0,0
Cc1cccc(NC(=O)CSc2nc3ccc(N4C(=O)c5ccccc5C4=O)cc3s2)c1C,-,0,0,-,0,0,-
CC1(C)Oc2ccc3ccc(=O)oc3c2-c2cnoc21,-,0,0,0,0,0,-
Cn1nc(C(F)(F)F)cc1C(=O)Nc1ccc(Cl)cc1,-,0,-,0,-,0,0
COc1cc(/C=C2\SC(=Nc3cccnc3)NC2=O)cc(OC)c1OC,-,0,-,0,-,0,-
CCc1ccc2[nH]c(=O)c(CN(CC3CCCO3)C(=S)NCc3ccco3)cc2c1 (stereo not given),0,0,-,0,-,0,-
CCn1cc(C(=O)OCC(=O)OC2CC(C)CCC2C(C)C)c(=O)c2ccc(C)nc21 (stereo not given),2.74,0,0,-,0,0,0.0636
N#C/C(=C/c1ccc(N2CCOCC2)o1)c1ccc(Cl)cc1,-,0,0,0,0,0,0.051
CCNc1nnc(CSc2nc3ccccc3s2)s1,0,-,0,0,0,0,-
CCCCCCCCNC(=S)NCCN1CCCCC1,-2.6,0,0,0,0,0,0.048
c1ccc(Cn2c(-c3cncs3)nc3ccccc32)cc1,-2.5,0,0,0,0,0,0.06
CCc1cc(C(=O)OC)c(NC(=O)c2cc(Br)cs2)s1,-,0,0,0,0,0,-
Cc1ccccc1NC(=O)CS(=O)(=O)c1cn(CC(=O)N2CCOCC2)c2ccccc12,2,0,0,0,0,0,0
SMILES,ROMK primary,MDM2 E3 inh,DTT redox prof,KCC2 mod,PKD1 kinase inh,p97 ATPase inh,ROMK hit retest
O=C(Nc1nc2ccc(S(=O)(=O)N3CCCC3)cc2s1)c1ccccn1,0,0,0,0,0,0,-
Clc1ccc(-c2nnc(CSc3nnc(-c4cccs4)n3Cc3ccccc3)o2)cc1,0,0,0,0,0,0,0
Cc1ccc(OCCCCNC2CCCC(C)C2C)c(C)c1 (stereo not given),-,0,0,0,0,0,0.053
COc1cc(CNCCNC(=O)c2nonc2N)ccc1OCc1ccc(Cl)cc1,-3.1,0,0,0,0,0,0.053
CCc1ccc(NC(=O)c2noc3c2CCC3)cc1,0,0,0,-,0,0,-
Cc1cc(C)c2c(N)c(C(=O)c3ccccc3)sc2n1,0,0,-,0,-,0,-
O=C1NN(c2ccccc2)C(=O)/C1=C/c1ccc(Sc2cccc3ccccc23)o1,-3.89,-,0,0,0,0,0.0673
O=C(Cn1cc[n+](CC(=O)c2ccc(Cl)cc2Cl)c1)c1ccc(Cl)cc1Cl,-2.97,0,-,0,-,0,0
Cc1ccc(S(=O)(=O)Nc2cc(C(=O)NCCN3CCCC3)ccc2N2CCCCC2)cc1,0,0,0,-,0,0,-
COc1ccccc1-c1cc(C(F)(F)F)nc(S(C)(=O)=O)n1,-3.86,0,0,0,0,0,0.0599
CNC(=O)COC(=O)c1cc(=O)[nH]c2ccccc12,-,0,0,0,0,0,-
Cc1ccc2nc(-c3cccnc3)cc(C(=O)N3CCN(c4ccc([N+](=O)[O-])cc4)CC3)c2c1,0,0,0,0,0,0,-
CCOC(=O)Nc1ccc(S(=O)(=O)NCc2ccccc2)cc1,0,0,0,0,0,0,-
Cc1cc(=O)oc2cc(NC(=S)NCc3ccccn3)ccc12,-6.6,0,0,0,0,0,0.047
C[C@H]1C(=O)N(C)CCN1Cc1cn(C)nc1-c1ccc(Oc2ccccc2)cc1,0,0,0,0,0,0,-
O=C(/C=C/c1ccccc1Cl)NCc1ccco1,0,0,0,-,0,0,-
COc1ccc(S(=O)(=O)N(CC(=O)N2CCN(c3ccccc3OC)CC2)c2ccccc2)cc1,0,0,0,0,0,0,-
Nc1nc(NCc2ccco2)nc(N2CCCCCC2)c1[N+](=O)[O-],-,0,0,0,0,0,0.0622
CCCCOC(=O)Cn1c2ccc(OC)cc2c2nc3ccccc3nc21,-4.2,0,0,0,0,0,0.056
CCOC(=O)c1sc(NC(=O)c2ccccc2)cc1C,0,0,0,0,0,0,-
Nc1nonc1C(=O)NCCNCc1cc(Br)ccc1OCc1ccccc1F,-4.2,0,0,0,0,0,0.049
O=C(NNC(=O)c1ccccc1)C(=O)N1CCCCC1,0,0,0,-,0,0,-
Cc1cccn2c(=O)c3cc(C(=O)NCCN4CCOCC4)c(=N)n(CCc4ccccc4)c3nc12,-2.8,0,0,-,0,0,0.063
CS/C(Nc1cc(Cl)ccc1Cl)=C(/C#N)C(=O)c1ccco1,-,0,-,-,-,0,0.051
Cc1ccc(-c2nn(-c3ccccc3)cc2C2CC(c3cccs3)=NN2C(=O)CCC(=O)O)cc1 (stereo not given),0,0,0,0,0,0,-
CCOc1ccc(C2C(C(=O)c3ccc(C)o3)=C(O)C(=O)N2CCN2CCOCC2)cc1OC (stereo not given),1.8,0,0,0,0,0,0
Oc1c(CN2CCCCC2)cc(COCc2ccccc2)c2cccnc12,-4.5,0,0,-,0,0,0
